Here are results for ten compounds from ChEMBL document CHEMBL1152213, “Design, synthesis and antiviral efficacy of a series of potent chloropyridyl ester-derived SARS-CoV 3CLpro inhibitors” (Bioorg Med Chem Lett, 2008).

Calls of active or inactive are those of the source. The calls are words filed in the database; no cut-off is given here.

What is called IC50 is the concentration at which inhibition is half-maximal.

The first assay has as its system SARS-CoV. In words: Antiviral activity against SARS-CoV Urbani in african green monkey Vero E6 cells assessed as cell viability after 48 hrs. Type of assay: functional, organism-based. The conditions noted are these: Severe acute respiratory syndrome-related coronavirus.
For the compound `CC(=O)n1ccc2c(C(=O)Oc3cncc(Cl)c3)cccc21`, the IC50 worked out at 1080 nM. Consider `CC(C)(C)OC(=O)N[C@@H]1C(=O)N2[C@@H]1SC(C)(C)[C@@H]2C(=O)Oc1cncc(Cl)c1`, for which the IC50 is greater than 100000 nM.

`O=C(Oc1cncc(Cl)c1)c1ccc2[nH]ccc2c1`: the half-maximal inhibitory concentration (IC50) was 310 nM. For `O=C(Oc1cncc(Cl)c1)c1ccc2cc[nH]c2c1`, the half-maximal inhibitory concentration (IC50) is 230 nM. Regarding `CC(=O)n1ccc2cc(C(=O)Oc3cncc(Cl)c3)ccc21`, the concentration for half-maximal inhibition (IC50) came out at 400 nM. On the same count and under the same terms, to `O=C(Oc1cncc(Cl)c1)c1cccc2cc[nH]c12` belongs 80 nM. With `CC(=O)N1Cc2ccccc2C[C@H]1C(=O)Oc1cncc(Cl)c1`, the IC50 came out at 140 nM. Turning to `O=C(On1nnc2ccccc21)c1ccc2[nH]ccc2c1`, the IC50 was 200 nM. The same measure, in the same setting: under `Cc1ccc(S(=O)(=O)n2ccc3cc(C(=O)Oc4cncc(Cl)c4)ccc32)cc1` stands 370 nM; under `O=C(Oc1cncc(Cl)c1)c1ccc2c(ccn2S(=O)(=O)c2cccc([N+](=O)[O-])c2)c1`, 89 nM.

Another assay deals with Replicase polyprotein 1a (Severe acute respiratory syndrome-related coronavirus) (UniProt P0C6U8). Description: Inhibition of SARS 3Clpro measured by rate of reaction.
Settings: not given
The method in brief: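 Full-length authentic enzyme at 100 nM in 50 mM HEPES pH 7.5 with 1 mM DTT and 0.01 mg/mL BSA. IC50 taken from reaction rates across increasing inhibitor concentrations.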
Take `CC(=O)n1ccc2c(C(=O)Oc3cncc(Cl)c3)cccc21`: the outcome was inactive. The same measure, in the same setting: under `CC(=O)n1ccc2cc(C(=O)Oc3cncc(Cl)c3)ccc21` stands “inactive”.
